Source: ChEMBL document CHEMBL4130522, “Synthesis and Pharmacological Evaluation of Selective Histone Deacetylase 6 Inhibitors in Melanoma Models” (ACS Med Chem Lett, 2017)
Each block holds one compound with its values, some of them ahead of it. Calls of active or inactive are those of the source. The calls are words filed in the database; no cut-off is given here.

Key:
[1] = target: T1, Protein deacetylase HDAC6 (Homo sapiens) (UniProt Q9UBN7); test: Inhibition of HDAC6 in human WM795 cells assessed as increase in acetylated alpha-tubulin levels at 0.5 to 8 uM after 24 hrs by Western blot method; type: cell-based
T1 sequence (whole entry): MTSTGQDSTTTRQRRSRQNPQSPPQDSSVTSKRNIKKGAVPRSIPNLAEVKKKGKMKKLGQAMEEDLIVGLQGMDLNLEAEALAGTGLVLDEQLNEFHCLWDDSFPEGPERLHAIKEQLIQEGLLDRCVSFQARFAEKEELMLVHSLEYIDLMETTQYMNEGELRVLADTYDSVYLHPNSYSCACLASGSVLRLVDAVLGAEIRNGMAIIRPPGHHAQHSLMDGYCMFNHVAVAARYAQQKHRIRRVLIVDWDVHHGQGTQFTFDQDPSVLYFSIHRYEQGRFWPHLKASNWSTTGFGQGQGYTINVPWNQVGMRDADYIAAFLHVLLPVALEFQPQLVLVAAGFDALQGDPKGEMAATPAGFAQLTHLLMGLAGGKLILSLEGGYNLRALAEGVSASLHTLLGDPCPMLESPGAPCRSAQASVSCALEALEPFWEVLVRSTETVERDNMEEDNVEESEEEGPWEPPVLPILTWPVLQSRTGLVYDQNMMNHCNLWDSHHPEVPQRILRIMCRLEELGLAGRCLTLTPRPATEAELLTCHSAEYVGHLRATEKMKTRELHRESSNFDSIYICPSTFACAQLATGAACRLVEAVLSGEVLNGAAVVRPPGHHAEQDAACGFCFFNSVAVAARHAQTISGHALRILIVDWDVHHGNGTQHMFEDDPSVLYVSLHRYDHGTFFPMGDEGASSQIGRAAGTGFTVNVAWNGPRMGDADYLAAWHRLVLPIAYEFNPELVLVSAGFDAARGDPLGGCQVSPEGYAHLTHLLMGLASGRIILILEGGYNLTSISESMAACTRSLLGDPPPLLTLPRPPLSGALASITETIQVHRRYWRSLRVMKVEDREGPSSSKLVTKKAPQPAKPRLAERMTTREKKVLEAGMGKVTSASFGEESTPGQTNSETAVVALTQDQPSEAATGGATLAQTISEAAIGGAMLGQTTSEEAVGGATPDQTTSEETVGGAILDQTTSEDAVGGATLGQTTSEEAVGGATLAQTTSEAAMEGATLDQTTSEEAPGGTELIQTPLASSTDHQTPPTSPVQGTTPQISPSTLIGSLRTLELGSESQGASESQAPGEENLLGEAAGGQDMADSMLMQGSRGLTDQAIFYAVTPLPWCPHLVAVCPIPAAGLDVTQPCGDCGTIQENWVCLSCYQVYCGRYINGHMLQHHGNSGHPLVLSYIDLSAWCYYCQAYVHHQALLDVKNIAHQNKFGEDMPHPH
Outline: (§1)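 WM795 human melanoma cells were treated for 24 h across a range of concentrations. Protein extracts were run on SDS-PAGE and immunoblotted with antibodies to HDAC6, α-tubulin, acetylated α-tubulin, histone H3 and acetylated H3. A selective HDAC6 inhibitor and a pan-HDAC inhibitor were included on each blot as positive controls. Blots are representative of three independent experiments.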

Mus musculus [2] = organism: Mus musculus; test: Antiproliferative activity against mouse FcMCL cells at lower concentration after 48 hrs by MTS assay; type: functional, cell-based
Homo sapiens = organism: Homo sapiens; test: Selectivity ratio of IC50 for recombinant human full length HDAC8 expressed in baculovirus infected Sf9 insect cells to IC50 for recombinant human full length HDAC6 expressed in baculovirus infected Sf9 insect cells
[3] = target: T2, Protein deacetylase HDAC6 (Homo sapiens, UniProt Q9UBN7); test: Inhibition of recombinant human full length HDAC6 expressed in baculovirus infected Sf9 insect cells using p53 (379 to 382 residues) derived RHKKAc as substrate preincubated for 5 to 10 mins followed by substrate addition measured after 2 hrs by fluorescence assay
T2 sequence (Q9UBN7 whole entry): T1 sequence (whole entry)

[4] = target: T1, Protein deacetylase HDAC6 (Homo sapiens); test: Inhibition of HDAC6 in human WM795 cells assessed as increase in acetylated histone H3 levels at 0.5 to 8 uM after 24 hrs by Western blot method; type: cell-based; outline: as §1
B16 [5] = test: Antiproliferative activity against mouse B16 cells at lower concentration after 48 hrs by MTS assay; type: functional, cell-based
Histone deacetylase 1 = Histone deacetylase 1 (Homo sapiens, UniProt Q13547); test: Inhibition of recombinant human full length HDAC1 expressed in baculovirus infected Sf9 insect cells using p53 (379 to 382 residues) derived RHKKAc as substrate preincubated for 5 to 10 mins followed by substrate addition measured after 2 hrs by fluorescence assay
Mus musculus [6] = test: Antitumor activity against mouse B16-F10-luc cells xenografted in C57BL/6 mouse assessed as reduction in tumor volume at 20 mg/kg, ip administered daily for 22 days; type: functional, organism-based
Outline: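 C57BL/6 mice implanted subcutaneously with B16-F10-luc WT cells; daily intraperitoneal dosing at 20 mg/kg for 22 days versus vehicle group; tumor volume and survival monitored throughout.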

Mus musculus [7] = organism: Mus musculus; test: Antiproliferative activity against mouse SM1 cells at 1 to 15 uM after 48 hrs by MTS assay; type: functional, cell-based
[8] = Half life in mouse liver microsomes at 200 uM in presence of NADPH by LC-MS/MS analysis; type: ADME, microsome
[9] = target: T3, Protein deacetylase HDAC6 (Mus musculus) (UniProt Q9Z2V5); test: Inhibition of HDAC6 in mouse RAW264.7 cells assessed as decrease in IL-10 production at 3 uM after 24 hrs by ELISA; type: cell-based
T3 sequence (whole entry): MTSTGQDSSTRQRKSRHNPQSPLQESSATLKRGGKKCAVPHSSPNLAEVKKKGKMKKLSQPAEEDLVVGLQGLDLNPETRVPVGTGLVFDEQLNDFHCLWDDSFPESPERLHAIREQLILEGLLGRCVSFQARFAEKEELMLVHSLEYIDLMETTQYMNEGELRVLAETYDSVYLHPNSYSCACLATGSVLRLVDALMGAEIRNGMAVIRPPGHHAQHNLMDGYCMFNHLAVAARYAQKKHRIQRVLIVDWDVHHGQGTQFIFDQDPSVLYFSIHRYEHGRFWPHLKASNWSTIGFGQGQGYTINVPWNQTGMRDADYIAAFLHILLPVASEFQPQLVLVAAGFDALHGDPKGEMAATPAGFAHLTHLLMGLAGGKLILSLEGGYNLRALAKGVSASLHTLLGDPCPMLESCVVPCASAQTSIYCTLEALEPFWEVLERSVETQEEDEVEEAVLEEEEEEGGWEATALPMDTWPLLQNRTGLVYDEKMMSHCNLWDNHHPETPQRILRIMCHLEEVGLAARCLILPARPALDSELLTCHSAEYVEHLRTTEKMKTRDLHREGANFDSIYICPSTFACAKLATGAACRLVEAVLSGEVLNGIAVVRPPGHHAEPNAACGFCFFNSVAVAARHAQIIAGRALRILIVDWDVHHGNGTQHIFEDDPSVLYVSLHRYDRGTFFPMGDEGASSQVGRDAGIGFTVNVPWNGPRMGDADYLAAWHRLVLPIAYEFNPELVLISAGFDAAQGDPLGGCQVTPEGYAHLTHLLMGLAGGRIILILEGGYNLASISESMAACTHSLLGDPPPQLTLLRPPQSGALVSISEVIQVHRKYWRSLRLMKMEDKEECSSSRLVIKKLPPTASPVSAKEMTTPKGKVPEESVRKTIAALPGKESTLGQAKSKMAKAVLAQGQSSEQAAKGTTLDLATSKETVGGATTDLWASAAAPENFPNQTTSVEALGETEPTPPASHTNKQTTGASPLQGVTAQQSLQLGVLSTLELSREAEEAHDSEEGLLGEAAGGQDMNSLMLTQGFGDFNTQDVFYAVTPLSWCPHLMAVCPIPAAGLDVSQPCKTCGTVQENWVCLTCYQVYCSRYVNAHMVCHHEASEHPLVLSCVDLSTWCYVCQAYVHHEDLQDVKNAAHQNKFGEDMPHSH
Outline: (§2)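 Cells (primary peritoneal elicited macrophages from C57BL/6 mice, or RAW264.7 murine macrophages) stimulated with LPS 1 µg/mL, with or without 3 µM compound, for 24 h; supernatants collected and IL-10 quantified by ELISA; statistics versus untreated cells.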

[10] = Antitumor activity against mouse B16-F10-luc cells xenografted in C57BL/6 mouse assessed as mouse survival rate at 20 mg/kg, ip administered daily for 22 days (reference value: 40%); type: functional; conditions: 528 h
Mus musculus [11] = test: Antitumor activity against mouse B16-F10-luc cells xenografted in C57BL/6 SCID mouse assessed as tumor growth inhibition at 20 mg/kg, ip administered daily for 20 days; type: functional, organism-based
[12] = Half life in human liver microsomes at 200 uM in presence of NADPH by LC-MS/MS analysis; type: ADME, microsome
[13] = target: T3, Protein deacetylase HDAC6 (Mus musculus); test: Inhibition of HDAC6 in C57BL/6 mouse primary peritoneal macrophages assessed as decrease in IL-10 production at 3 uM after 24 hrs by ELISA; outline: as §2
B16 [14] = test: Antiproliferative activity against mouse B16 cells at 1 to 15 uM after 48 hrs by MTS assay; type: functional, cell-based
Mus musculus [15] = organism: Mus musculus; test: Antiproliferative activity against mouse FcMCL cells at 1 to 15 uM after 48 hrs by MTS assay; type: functional, cell-based
[16] = target: T1, Protein deacetylase HDAC6 (Homo sapiens); test: Inhibition of recombinant human full length HDAC6 expressed in baculovirus infected Sf9 insect cells up to 30 uM using p53 (379 to 382 residues) derived RHKKAc as substrate preincubated for 5 to 10 mins followed by substrate addition measured after 2 hrs by fluorescence assay

Sequence of Histone deacetylase 1 (Q13547 whole entry, the tested form may be a part): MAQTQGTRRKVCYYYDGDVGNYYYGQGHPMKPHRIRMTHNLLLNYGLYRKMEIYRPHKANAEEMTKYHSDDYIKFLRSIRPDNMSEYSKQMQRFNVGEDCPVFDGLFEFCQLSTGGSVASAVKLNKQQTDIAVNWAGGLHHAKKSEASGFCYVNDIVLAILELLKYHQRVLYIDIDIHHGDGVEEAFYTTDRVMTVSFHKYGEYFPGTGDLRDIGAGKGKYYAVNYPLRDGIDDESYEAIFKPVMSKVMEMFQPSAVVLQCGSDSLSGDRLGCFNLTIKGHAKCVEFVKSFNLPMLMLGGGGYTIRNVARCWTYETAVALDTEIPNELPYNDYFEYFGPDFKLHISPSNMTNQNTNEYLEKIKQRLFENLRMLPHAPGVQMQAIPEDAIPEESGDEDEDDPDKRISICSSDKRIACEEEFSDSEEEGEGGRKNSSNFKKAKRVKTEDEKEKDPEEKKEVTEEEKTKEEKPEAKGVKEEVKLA

- IC50 ([3]; sf9): Not Active
SMILES: CCCCN(Cc1ccc(NC(=O)[C@H](C)N)cc1)C(=O)Nc1ccccc1

- IC50 ([3]; sf9): Not Active
SMILES: CCCCN(Cc1ccc(/C(N)=N/O)cc1)C(=O)Nc1ccccc1

- inhibition [1]: Active
- inhibition [4]: inactive
SMILES: CCCCN(Cc1ccc(C(=O)NO)cc1)C(=O)Nc1ccccc1

- IC50 ([3]; sf9): Not Active
- inhibition [16]: inactive
SMILES: O=C(O)c1ccc(CN(CCCCO)C(=O)Nc2ccccc2)cc1

- IC50 (Histone deacetylase 1): 2910 nM
- IC50 ([3]; read-out: IC50): 0.87 nM
SMILES: O=C(NO)c1ccc(CN(CCCCO)C(=O)Nc2ccccc2)cc1
- Ratio IC50 (Homo sapiens): > 500

- IC50 (Histone deacetylase 1): 6130 nM
- IC50 ([3]; read-out: IC50): 12 nM
SMILES: CC(C)CN(Cc1ccc(C(=O)NO)cc1)C(=O)Nc1ccccc1

More lines, now with the values behind:

SMILES: CCCCN(Cc1ccc(C(=O)NO)cc1)C(=O)Nc1cccc(N(C)C)c1
- inhibition [1]: Active
- Activity (Mus musculus [2]): Active
- Ratio IC50 (Homo sapiens): > 500
- IC50 ([3]; read-out: IC50): 1.7 nM
- inhibition [4]: inactive
- Activity (B16 [5]): Active

SMILES: CCCCN(Cc1ccc(N(O)C=O)cc1)C(=O)Nc1ccccc1
- IC50 (Histone deacetylase 1): > 30000 nM
- IC50 ([3]; read-out: IC50): 1020 nM

SMILES: CN1CCc2c(c3ccccc3n2Cc2ccc(C(=O)NO)cc2)C1
- Activity (Mus musculus [6]): Active

SMILES: CCCCN(Cc1ccc(C(=O)NO)cc1)C(=O)Nc1ccc2cn[nH]c2c1
- Activity (Mus musculus [7]): Active
- half-life at 200 µM [8]: 3.98 h
- inhibition [9]: Active
- inhibition [1]: Active
- Ratio IC50 (Homo sapiens): > 500
- survival at 20 mg/kg [10]: 100%
- TGI (Mus musculus [11]): inactive
- IC50 ([3]; read-out: IC50): 1.6 nM
- half-life at 200 µM [12]: 6.8 h
- Activity (Mus musculus [6]): Active
- inhibition [4]: inactive
- inhibition [13]: Active
- Activity (B16 [14]): Active
- Activity (Mus musculus [15]): Active

SMILES: CCCCN(Cc1ccc(NC(=O)CN)cc1)C(=O)Nc1ccccc1
- IC50 ([3]; sf9): Not Active

SMILES: CCCCN(Cc1ccc(C(=O)NO)cc1)C(=O)Nc1ncccn1
- Activity (Mus musculus [7]): Active
- inhibition [1]: Active
- IC50 ([3]; read-out: IC50): 6 nM
- inhibition [4]: inactive
- Activity (B16 [14]): Active
- Activity (Mus musculus [15]): Active

SMILES: CCCCN(Cc1ccc(C(=O)NO)cc1)C(=O)Nc1cc(C)ccn1
- IC50 (Histone deacetylase 1): 7540 nM
- IC50 ([3]; read-out: IC50): 43 nM

SMILES: CCCCN(C(=O)Nc1cccc(N(C)C)c1)c1ccc(C(=O)NO)cc1
- IC50 (Histone deacetylase 1): > 30000 nM
- IC50 ([3]; read-out: IC50): 1790 nM

SMILES: CCCCN(Cc1ccc(C(=O)NO)cc1)C(=O)NCCN1CCCC1
- IC50 (Histone deacetylase 1): 14400 nM
- IC50 ([3]; read-out: IC50): 74 nM
